Test results published in ChEMBL document CHEMBL4825662 (J Med Chem, 2021).
pEC50: −log10 of the molar value. ≈ marks a conversion by molar mass, not a printed value.

Columns and labels:
[1] = Protein binding in rat plasma assessed as unbound fraction at 5 uM by LC-MS/MS analysis based equilibrium dialysis method; assay type: ADME, cell-free
[2] = Cytotoxicity against African green monkey Vero cells by MTT assay; assay type: cell-based; conditions: chlorocebus sabaeus
How it was run: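 Viability was assessed by MTT after culture with compound at 0.01 nM to 100 μM, run in parallel with plaque reduction assays. Values are the average of at least two testing occasions.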

[3] = Kinetic solubility of compound in PBS at 200 uM at pH 7.4 by LC-MS/LC-UV analysis; assay type: physicochemical; conditions: read-out: Kinetic_solubility
How it was run: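 Compound added from DMSO into PBS pH 7.4; precipitation measured across a range of concentrations.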

[4] = Intrinsic clearance in Beagle dog liver microsomes preincubated followed by NADPH addition and measured up to 45 mins by LC-MS/MS analysis; assay type: ADME, Canis lupus familiaris, Microsome
[5] = Protein binding in dog plasma assessed as unbound fraction at 5 uM by LC-MS/MS analysis based equilibrium dialysis method; assay type: ADME, cell-free, Canis lupus familiaris
[6] = Intrinsic clearance in Sprague-Dawley rat liver microsomes preincubated followed by NADPH addition and measured up to 45 mins by LC-MS/MS analysis; assay type: ADME, Microsome
[7] = Half life in Beagle dog liver microsomes preincubated followed by NADPH addition and measured up to 45 mins by LC-MS/MS analysis
[8] = Half life in human liver microsomes preincubated followed by NADPH addition and measured up to 45 mins by LC-MS/MS analysis; assay type: ADME, Microsome
[9] = Intrinsic clearance in human liver microsomes preincubated followed by NADPH addition and measured up to 45 mins by LC-MS/MS analysis; assay type: ADME, Microsome
[10] = Apparent permeability of compound in wild type MDCK at 10 uM incubated for 1 hr by LC-MS/MS assay; assay type: ADME, Canis lupus familiaris; conditions: dog
Human orthopneumovirus = assay: Antiviral activity against Respiratory syncytial virus A2 infected in African green monkey Vero cells by Plaque reduction assay; assay type: functional, organism-based
[11] = Protein binding in human plasma assessed as unbound fraction at 5 uM by LC-MS/MS analysis based equilibrium dialysis method; assay type: ADME, cell-free
[12] = Half life in Sprague-Dawley rat liver microsomes preincubated followed by NADPH addition and measured up to 45 mins by LC-MS/MS analysis; assay type: ADME, Microsome
[13] = Clearance in Sprague-Dawley rat at 1 mg/kg, iv administered […] measured after 0.02 to 24 hrs by tandem liquid chromatography/mass spectrometry; assay type: ADME, organism-based; conditions: in vivo, time 0.02-24 hrs
[14] = Cmax in CD1 mouse at 5 mg/kg, po measured after 0.03 to 24 hrs by UHPLC-TOF method; assay type: ADME, organism-based; design: route oral, time upper 24 hrs, time lower 0.03 hrs, dose 5 mg/kg; conditions: in vivo
[15] = Drug metabolism in rat liver microsomes assessed as metabolite M1 formation at 10 uM incubated for 60 mins by HPLC method; assay type: ADME, Microsome; conditions: 1 h
How it was run: (§1)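 Compound at 10 μM was incubated with rat or human liver microsomes. Sites of metabolism were proposed from mass spectral fragmentation patterns.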

[16] = Oral bioavailability in CD1 mouse at 5 mg/kg measured after 0.03 to 24 hrs by UHPLC-TOF method; assay type: ADME, organism-based; conditions: in vivo, time 0.03-24 hrs
How it was run: (§2)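 Male CD-1 mice, acclimatized and individually housed, dosed IV and PO as amorphous-solid suspension. Terminal cardiac-puncture blood into heparinized tubes on wet ice, centrifuged at 4 °C within 15 min; plasma snap-frozen at −20 °C. IV arm sampled 2 min–24 h, oral arm 5 min–24 h. Plasma analysed by UHPLC-quadrupole-TOF MS.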

[17] = Volume of distribution at steady state in CD1 mouse at 1 mg/kg, iv measured after 0.083 to 24 hrs by UHPLC-TOF method; assay type: ADME, organism-based; conditions: in vivo, time 0.083-24 hrs, read-out: Vdss; how it was run: as §2
[18] = Cmax in Sprague-Dawley rat at 5 mg/kg, po administered via gavage measured after 0.02 to 24 hrs by tandem liquid chromatography/mass spectrometry; assay type: ADME, organism-based; design: route oral, dose 5 mg/kg, time upper 24 hrs, time lower 0.02 hrs; conditions: in vivo
How it was run: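 Male Sprague–Dawley rats weighing 200–250 g, 3 per route, were used. The i.v. bolus was 1 mg/kg at 1 mg/mL in 40:60 dimethylacetamide/saline. Oral gavage doses were 5 or 10 mg/kg at 5 mg/mL in 1% methyl cellulose with 0.1% Tween 80. Heparinized blood was taken at 0.02–24 h (ten time points). Plasma was analyzed by LC-MS/MS after acetonitrile precipitation.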

[19] = Thermodynamic solubility in PBS at 1 to 100 uM at pH 7.4 by HPLC-UV method; assay type: physicochemical; conditions: dose 1-100 µM, read-out: Therm_solubility
[20] = Drug metabolism in human liver microsomes assessed as metabolite M1 formation at 10 uM incubated for 60 mins by HPLC method; assay type: ADME, Microsome; conditions: 1 h; how it was run: as §1
[21] = Oral bioavailability in Sprague-Dawley rat at 10 mg/kg administered via gavage measured after 0.02 to 24 hrs by tandem liquid chromatography/mass spectrometry; assay type: ADME, organism-based; conditions: in vivo, time 0.02-24 hrs
How it was run: (§3)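 Male Sprague–Dawley rats (200–250 g), 3 per route. IV bolus at 1 mg/kg, 1 mg/mL in 40:60 dimethylacetamide/saline; oral gavage at 5 or 10 mg/kg, 5 mg/mL in 1% methyl cellulose, 0.1% Tween 80 in water. Serial blood at 0.02–24 h (ten points) into heparin, spun at 4 °C, plasma frozen; acetonitrile protein precipitation, ESI LC-MS/MS with matrix curve and internal standards.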

[22] = Volume of distribution at steady state in Sprague-Dawley rat at 1 mg/kg, iv administered […] measured after 0.02 to 24 hrs by tandem liquid chromatography/mass spectrometry; assay type: ADME, organism-based; conditions: in vivo, time 0.02-24 hrs, read-out: Vdss; how it was run: as §3
[23] = Clearance in CD1 mouse at 1 mg/kg, iv measured after 0.083 to 24 hrs by UHPLC-TOF method; assay type: ADME, organism-based; conditions: in vivo, time 0.083-24 hrs
[24] = Intrinsic clearance in rat hepatocytes assessed per million cells at 3 uM measured up to 60 mins by LC-MS/MS analysis; assay type: ADME, cell-based, Hepatocyte; conditions: read-out: CLH
[25] = Apparent permeability across apical to basolateral side in MDCK-MDR1 cells at 10 uM measured at 60 mins by LC-MS/MS analysis; assay type: ADME, cell-based, Canis lupus familiaris; conditions: dog, mdck-mdr1, 1 h, 10 µM
[26] = Efflux ratio of apparent permeability in MDCK-MDR1 cells at 10 uM measured at 60 mins by LC-MS/MS analysis; assay type: ADME, cell-based, Canis lupus familiaris; conditions: dog, mdck-mdr1, 1 h, 10 µM

Row | fraction unbound at 5 µM [1] | solubility kinetic at 200 µM [3] [µM] | intrinsic clearance [4] [µL/min] | fraction unbound at 5 µM [5] | Microsomal intrinsic clearance [6] [µL/min] | half-life [7] [min] | half-life [8] [min] | intrinsic clearance (CLint) [9] [µL/min] | Papp at 1 h, 10 µM [10] [×10⁻⁶ cm/s] | pEC50 (Human orthopneumovirus) | fraction unbound at 5 µM [11] | half-life [12] [min] | clearance [13] [mL/min/kg] | Cmax [18] [ng/mL] | solubility thermodynamic [19] [µM] | bioavailability [21] [%] | Vd [22] [L/kg] | SMILES | CC50 [2] [nM] | also measured
1 | 0.24 | 160 (≈ 66.8 µg/mL) | < 28 | 0.14 | < 31 | > 100 | 6 | 488 | 11 | 6.51 | 0.17 | > 89 |  |  |  |  |  | CC(C)CCn1c(CN2C(=O)C3(CCCC3)c3ccncc32)nc2cc(CN)ccc21 | 23100 | 
2 | 0.1 | 155 (≈ 60.2 µg/mL) | < 28 | 0.1 | < 19 | > 100 | 5 | 592 | 12 | 7.51 | 0.07 | > 95 | 98 | 6 | 155 (≈ 60.2 µg/mL) | 4 | 34 | CC(C)CCn1c(CN2C(=O)C3(CC3)c3ccccc32)nc2cc(CN)ccc21 | 15300 | Cmax [14]: 6 ng/mL; Drug metabolism [15]: Metabolite_Detected; bioavailability [16]: 4%; Vd [17]: 34 L/kg; Drug metabolism [20]: Metabolite_Detected; clearance [23]: 98 mL/min/kg
3 | 0.333 |  | 6.23 | 0.151 | 45 |  |  | 50.7 |  | 9.10 | 0.184 |  | 174 | 44.2 | 176 (≈ 71.7 µg/mL) | 25 | 54.3 | CC(C)CCn1c(CN2C(=O)C3(CC3)c3ccc(F)cc32)nc2cc(CN)ccc21 | 3000 | hepatocyte CLint at 3 µM [24]: 43.1 µL/min/1e6 cells; Papp [25]: 0.75 10^-6 cm/s; Ratio [26]: 88
